Results published in ChEMBL document CHEMBL2424622, “Development of amino-pyrimidine inhibitors of c-Jun N-terminal kinase (JNK): kinase profiling guided optimization of a 1,2,3-benzotriazole lead” (Bioorg Med Chem Lett, 2013).

How the values were obtained:
[1] = target: T1, Serine/threonine-protein kinase BRSK2 (Homo sapiens) (UniProt Q8IWQ3); experiment: Competitive binding affinity to BRSK2 (unknown origin) at 10 uM in presence of ATP relative to control
T1 sequence (whole entry): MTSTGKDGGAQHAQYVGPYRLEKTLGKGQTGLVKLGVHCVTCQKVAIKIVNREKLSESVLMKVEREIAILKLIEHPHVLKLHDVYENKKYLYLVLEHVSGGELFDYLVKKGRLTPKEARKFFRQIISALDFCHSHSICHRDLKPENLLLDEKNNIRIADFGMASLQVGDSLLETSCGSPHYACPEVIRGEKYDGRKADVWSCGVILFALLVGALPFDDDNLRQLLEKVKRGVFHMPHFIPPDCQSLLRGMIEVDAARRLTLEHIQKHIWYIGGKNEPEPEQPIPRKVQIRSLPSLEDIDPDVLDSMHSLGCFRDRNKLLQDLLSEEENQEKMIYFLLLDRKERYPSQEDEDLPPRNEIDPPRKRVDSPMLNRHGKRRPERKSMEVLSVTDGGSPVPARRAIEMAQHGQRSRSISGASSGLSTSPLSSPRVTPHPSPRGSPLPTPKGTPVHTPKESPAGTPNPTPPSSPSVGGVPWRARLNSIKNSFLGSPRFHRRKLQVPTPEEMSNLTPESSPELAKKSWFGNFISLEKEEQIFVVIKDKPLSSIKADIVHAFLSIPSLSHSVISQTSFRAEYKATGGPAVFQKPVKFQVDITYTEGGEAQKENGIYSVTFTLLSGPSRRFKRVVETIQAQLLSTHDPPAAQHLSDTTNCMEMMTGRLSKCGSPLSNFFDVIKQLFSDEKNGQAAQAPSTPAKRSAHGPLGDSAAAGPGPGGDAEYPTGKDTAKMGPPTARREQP

[2] = target: Tyrosine-protein kinase receptor UFO (Homo sapiens) (UniProt P30530); experiment: Competitive binding affinity to AXL (unknown origin) at 10 uM in presence of ATP relative to control
Chain of Tyrosine-protein kinase receptor UFO (Homo sapiens) (P30530 whole entry): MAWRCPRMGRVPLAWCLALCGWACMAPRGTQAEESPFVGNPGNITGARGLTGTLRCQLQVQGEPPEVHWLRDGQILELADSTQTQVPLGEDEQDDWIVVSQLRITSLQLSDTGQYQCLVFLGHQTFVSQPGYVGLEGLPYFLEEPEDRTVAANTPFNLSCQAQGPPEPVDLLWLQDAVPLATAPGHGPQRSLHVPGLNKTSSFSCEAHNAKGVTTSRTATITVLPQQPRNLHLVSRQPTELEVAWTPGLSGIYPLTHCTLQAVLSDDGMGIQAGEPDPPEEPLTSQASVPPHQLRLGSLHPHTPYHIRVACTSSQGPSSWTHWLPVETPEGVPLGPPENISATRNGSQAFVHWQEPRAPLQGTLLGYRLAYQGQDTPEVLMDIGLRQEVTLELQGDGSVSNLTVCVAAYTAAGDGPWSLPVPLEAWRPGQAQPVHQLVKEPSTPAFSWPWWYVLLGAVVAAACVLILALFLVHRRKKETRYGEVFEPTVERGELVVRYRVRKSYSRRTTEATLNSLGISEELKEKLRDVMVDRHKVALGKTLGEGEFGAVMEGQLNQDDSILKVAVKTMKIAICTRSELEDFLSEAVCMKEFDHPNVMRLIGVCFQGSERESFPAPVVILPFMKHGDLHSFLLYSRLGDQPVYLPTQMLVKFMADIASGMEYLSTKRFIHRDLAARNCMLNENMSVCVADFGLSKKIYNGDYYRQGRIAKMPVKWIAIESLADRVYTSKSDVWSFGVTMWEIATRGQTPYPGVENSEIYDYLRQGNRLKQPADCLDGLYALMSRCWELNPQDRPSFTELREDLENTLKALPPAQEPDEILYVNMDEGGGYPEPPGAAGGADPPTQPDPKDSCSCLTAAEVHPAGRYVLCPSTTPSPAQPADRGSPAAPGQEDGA

[3] = target: 5'-AMP-activated protein kinase catalytic subunit alpha-2 (Homo sapiens) (UniProt P54646); experiment: Competitive binding affinity to AMPKalpha2 (unknown origin) at 10 uM in presence of ATP relative to control
Chain of 5'-AMP-activated protein kinase catalytic subunit alpha-2 (Homo sapiens) (P54646 whole entry, looked up): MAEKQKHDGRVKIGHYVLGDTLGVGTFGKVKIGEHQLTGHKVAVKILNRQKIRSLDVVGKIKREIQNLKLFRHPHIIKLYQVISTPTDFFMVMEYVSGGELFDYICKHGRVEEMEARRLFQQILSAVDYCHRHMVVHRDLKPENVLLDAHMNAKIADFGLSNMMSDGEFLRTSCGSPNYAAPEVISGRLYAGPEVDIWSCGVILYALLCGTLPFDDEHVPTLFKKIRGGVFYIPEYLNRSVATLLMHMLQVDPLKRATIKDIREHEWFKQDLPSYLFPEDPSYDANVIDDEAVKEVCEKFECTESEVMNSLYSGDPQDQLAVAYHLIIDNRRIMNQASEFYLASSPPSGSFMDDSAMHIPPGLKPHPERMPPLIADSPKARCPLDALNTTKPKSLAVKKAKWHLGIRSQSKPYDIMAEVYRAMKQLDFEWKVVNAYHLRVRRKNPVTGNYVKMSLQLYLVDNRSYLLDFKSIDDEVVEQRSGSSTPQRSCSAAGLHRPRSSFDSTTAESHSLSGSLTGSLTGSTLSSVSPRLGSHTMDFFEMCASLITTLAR
Method in brief: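 In vitro ATP-site competition binding assay across a diverse panel of 128 kinases, with each compound tested at a single concentration. Kinase binding is expressed relative to control.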

[4] = target: RAC-gamma serine/threonine-protein kinase (Homo sapiens) (UniProt Q9Y243); experiment: Competitive binding affinity to AKT3 (unknown origin) at 10 uM in presence of ATP relative to control
[5] = tested on: Tyrosine-protein kinase ABL1 (Homo sapiens), P00519 [M351T]; experiment: Competitive binding affinity to ABL1 M351T mutant (unknown origin) at 10 uM in presence of ATP relative to control
[6] = target: Serine/threonine-protein kinase tousled-like 2 (Homo sapiens) (UniProt Q86UE8); experiment: Competitive binding affinity to TLK2 (unknown origin) at 10 uM in presence of ATP relative to control
Chain of Serine/threonine-protein kinase tousled-like 2 (Homo sapiens) (Q86UE8 whole entry, looked up): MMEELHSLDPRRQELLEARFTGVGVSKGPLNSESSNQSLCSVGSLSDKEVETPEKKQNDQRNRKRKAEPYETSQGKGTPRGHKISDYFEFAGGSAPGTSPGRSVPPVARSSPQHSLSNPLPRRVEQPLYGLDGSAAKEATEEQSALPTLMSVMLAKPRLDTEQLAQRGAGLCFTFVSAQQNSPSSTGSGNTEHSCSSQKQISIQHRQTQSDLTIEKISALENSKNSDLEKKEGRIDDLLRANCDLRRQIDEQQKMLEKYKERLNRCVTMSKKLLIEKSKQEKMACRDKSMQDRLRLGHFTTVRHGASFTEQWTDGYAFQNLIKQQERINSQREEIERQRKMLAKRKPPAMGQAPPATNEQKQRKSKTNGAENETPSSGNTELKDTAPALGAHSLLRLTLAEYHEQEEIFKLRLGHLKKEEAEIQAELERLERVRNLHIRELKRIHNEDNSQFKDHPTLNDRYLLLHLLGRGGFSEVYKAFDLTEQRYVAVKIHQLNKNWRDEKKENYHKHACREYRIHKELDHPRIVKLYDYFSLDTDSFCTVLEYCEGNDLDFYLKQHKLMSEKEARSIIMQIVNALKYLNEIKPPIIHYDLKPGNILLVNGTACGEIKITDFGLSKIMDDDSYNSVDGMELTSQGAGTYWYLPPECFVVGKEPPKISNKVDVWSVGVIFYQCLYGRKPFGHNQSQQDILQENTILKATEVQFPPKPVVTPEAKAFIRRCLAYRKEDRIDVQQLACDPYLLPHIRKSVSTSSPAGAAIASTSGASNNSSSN

[7] = target: Serine/threonine-protein kinase SIK2 (Homo sapiens) (UniProt Q9H0K1); experiment: Competitive binding affinity to SNF1LK2 (unknown origin) at 10 uM in presence of ATP relative to control
Chain of Serine/threonine-protein kinase SIK2 (Homo sapiens) (Q9H0K1 whole entry, looked up, the tested form may be a part): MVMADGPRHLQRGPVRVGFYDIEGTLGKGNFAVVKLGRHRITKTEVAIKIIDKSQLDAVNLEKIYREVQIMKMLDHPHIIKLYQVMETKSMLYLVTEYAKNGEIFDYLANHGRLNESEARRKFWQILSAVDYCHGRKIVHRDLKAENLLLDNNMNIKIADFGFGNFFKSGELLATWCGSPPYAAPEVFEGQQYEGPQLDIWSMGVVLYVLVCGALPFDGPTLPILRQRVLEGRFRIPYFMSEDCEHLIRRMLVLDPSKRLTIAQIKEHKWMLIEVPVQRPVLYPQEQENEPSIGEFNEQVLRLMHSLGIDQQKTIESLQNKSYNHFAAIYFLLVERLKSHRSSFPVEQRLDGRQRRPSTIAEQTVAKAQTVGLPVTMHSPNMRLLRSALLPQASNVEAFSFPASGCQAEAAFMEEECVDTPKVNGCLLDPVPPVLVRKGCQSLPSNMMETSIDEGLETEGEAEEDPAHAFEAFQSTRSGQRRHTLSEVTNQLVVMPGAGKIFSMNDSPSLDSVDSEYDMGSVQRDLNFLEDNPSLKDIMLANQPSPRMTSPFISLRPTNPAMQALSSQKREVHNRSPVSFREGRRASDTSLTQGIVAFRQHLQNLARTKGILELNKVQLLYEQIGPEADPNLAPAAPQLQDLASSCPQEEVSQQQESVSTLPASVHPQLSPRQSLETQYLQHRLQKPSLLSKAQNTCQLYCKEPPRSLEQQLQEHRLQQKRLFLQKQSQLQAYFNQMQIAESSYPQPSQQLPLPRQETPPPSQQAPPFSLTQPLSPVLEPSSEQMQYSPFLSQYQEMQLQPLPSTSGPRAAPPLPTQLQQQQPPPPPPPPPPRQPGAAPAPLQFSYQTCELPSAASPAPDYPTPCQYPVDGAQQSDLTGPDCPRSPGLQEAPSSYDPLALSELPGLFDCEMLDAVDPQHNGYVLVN

[8] = target: Ribosomal protein S6 kinase alpha-1 (Homo sapiens, UniProt Q15418); experiment: Competitive binding affinity to RPS6KA1 kinase domain 2 (unknown origin) at 10 uM in presence of ATP relative to control
Chain of Ribosomal protein S6 kinase alpha-1 (Q15418 whole entry, the tested form may be a part): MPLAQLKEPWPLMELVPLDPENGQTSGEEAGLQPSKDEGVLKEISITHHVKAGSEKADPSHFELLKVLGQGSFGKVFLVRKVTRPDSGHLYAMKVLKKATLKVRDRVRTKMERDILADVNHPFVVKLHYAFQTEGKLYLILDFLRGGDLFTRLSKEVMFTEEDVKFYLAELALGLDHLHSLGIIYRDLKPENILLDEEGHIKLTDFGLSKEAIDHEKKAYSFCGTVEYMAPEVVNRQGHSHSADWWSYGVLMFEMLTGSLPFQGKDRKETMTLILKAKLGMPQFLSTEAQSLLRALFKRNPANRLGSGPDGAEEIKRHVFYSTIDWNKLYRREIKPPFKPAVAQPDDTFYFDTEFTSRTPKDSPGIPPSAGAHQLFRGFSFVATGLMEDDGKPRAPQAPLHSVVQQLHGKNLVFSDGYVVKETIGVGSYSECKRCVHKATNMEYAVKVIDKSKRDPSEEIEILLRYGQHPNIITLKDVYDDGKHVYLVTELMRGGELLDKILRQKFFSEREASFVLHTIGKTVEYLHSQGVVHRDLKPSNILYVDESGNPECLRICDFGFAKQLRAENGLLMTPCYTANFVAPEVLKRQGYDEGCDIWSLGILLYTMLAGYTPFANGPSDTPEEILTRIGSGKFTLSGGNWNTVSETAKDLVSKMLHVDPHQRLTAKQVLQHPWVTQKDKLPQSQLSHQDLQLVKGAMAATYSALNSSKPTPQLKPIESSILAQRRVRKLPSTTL

[9] = target: T2, Serine/threonine-protein kinase RIO3 (Homo sapiens) (UniProt O14730); experiment: Competitive binding affinity to RIOK3 (unknown origin) at 10 uM in presence of ATP relative to control
T2 sequence (whole entry): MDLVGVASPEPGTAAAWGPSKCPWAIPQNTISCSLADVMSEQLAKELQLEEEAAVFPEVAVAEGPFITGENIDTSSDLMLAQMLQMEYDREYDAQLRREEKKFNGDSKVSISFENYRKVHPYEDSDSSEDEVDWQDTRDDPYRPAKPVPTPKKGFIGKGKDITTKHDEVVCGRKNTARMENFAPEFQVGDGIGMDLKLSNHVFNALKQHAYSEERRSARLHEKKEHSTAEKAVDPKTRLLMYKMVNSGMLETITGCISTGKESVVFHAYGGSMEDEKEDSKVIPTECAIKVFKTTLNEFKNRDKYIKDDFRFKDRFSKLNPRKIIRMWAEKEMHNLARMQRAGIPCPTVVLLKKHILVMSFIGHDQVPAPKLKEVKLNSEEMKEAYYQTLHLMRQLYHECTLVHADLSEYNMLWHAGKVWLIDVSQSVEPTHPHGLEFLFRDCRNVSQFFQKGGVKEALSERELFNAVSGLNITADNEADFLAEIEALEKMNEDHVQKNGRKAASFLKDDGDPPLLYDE

Homo sapiens = species on record: Homo sapiens; experiment: Selectivity ratio of IC50 for human JNK2 to IC50 for human JNK1
Method in brief: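 JNK1 and JNK2 activities were each measured as phosphorylation of GST-ATF2 (19–96) with [γ-33P]ATP, and IC50s were determined for each enzyme. The ratio is JNK2 IC50 over JNK1 IC50. IC50s are the mean of at least three experiments.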

[10] = target: Mitogen-activated protein kinase kinase kinase 12 (DLK) (Homo sapiens) (UniProt Q12852); experiment: Competitive binding affinity to DLK (unknown origin) at 10 uM in presence of ATP relative to control
Chain of Mitogen-activated protein kinase kinase kinase 12 (DLK) (Homo sapiens) (Q12852 whole entry, looked up): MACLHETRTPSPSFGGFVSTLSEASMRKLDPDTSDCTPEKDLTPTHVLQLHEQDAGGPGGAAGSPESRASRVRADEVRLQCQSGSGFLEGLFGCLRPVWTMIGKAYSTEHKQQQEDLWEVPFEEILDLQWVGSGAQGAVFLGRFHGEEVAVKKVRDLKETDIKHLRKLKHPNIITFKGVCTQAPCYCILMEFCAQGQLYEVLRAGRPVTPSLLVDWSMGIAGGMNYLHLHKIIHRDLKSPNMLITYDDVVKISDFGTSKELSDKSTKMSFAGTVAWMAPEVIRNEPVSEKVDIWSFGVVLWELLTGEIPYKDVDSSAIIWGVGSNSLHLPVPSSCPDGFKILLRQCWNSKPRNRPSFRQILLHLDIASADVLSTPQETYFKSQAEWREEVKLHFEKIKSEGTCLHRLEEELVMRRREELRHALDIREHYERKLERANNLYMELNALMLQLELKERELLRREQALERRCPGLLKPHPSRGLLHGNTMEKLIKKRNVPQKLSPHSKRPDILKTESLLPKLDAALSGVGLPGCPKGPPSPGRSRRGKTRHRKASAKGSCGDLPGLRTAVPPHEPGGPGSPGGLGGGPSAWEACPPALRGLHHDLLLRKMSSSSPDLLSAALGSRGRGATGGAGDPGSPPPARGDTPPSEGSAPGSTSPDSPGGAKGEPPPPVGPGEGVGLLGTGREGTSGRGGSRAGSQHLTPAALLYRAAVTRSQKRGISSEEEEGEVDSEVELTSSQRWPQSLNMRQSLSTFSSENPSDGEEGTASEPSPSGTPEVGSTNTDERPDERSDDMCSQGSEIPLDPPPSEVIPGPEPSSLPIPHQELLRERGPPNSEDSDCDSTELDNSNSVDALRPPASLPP

Compound | inhibition [1] | inhibition [2] | inhibition [3] | inhibition [4] | inhibition [5] | inhibition [6] | inhibition [7] | inhibition [8] | inhibition [9] | Ratio IC50 (Homo sapiens) | inhibition [10]
O[C@H]1CC[C@H](Nc2nccc(-n3nnc4ccccc43)n2)CC1 | < 50% | < 50% | 74% | < 50% | < 50% | < 50% | 73% | 100% | < 50% | 4 | < 50%
N[C@H]1CC[C@H](Nc2nccc(-n3nnc4ccccc43)n2)CC1 | – | – | – | – | – | – | – | – | – | 4 | –
O=C([C@H]1CC[C@H](Nc2nccc(-n3nnc4ccccc43)n2)CC1)N1CCOCC1 | – | – | – | – | – | – | – | – | – | 4 | –
O[C@H]1CC[C@H](Nc2nccc(-n3ncc4ccccc43)n2)CC1 | < 50% | 93% | < 50% | < 50% | < 50% | < 50% | < 50% | 100% | < 50% | – | < 50%
O[C@H]1CC[C@H](Nc2nccc(-c3n[nH]c4ccccc34)n2)CC1 | 69% | 100% | 89% | < 50% | < 50% | 96% | – | – | – | – | –
O[C@H]1CC[C@H](Nc2nccc(-n3ccc4ccccc43)n2)CC1 | < 50% | < 50% | < 50% | < 50% | < 50% | < 50% | < 50% | 95% | < 50% | – | < 50%
